Screening data (PubChem)
Shown are actives, neighbours in structure and some others; about 2.2% of the full set was active somewhere.
Mcl1-Bid inh = disrupts binding of human Mcl-1 to Bid peptide; Q07820; hit rate 0.97% among 220,000; TR-FRET Mcl-1/Bid-Dy647 peptide binding, 1536-well; AID 1021; inhibition, % at 21.7 µM;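 active = compounds that cut the binding signal by more than half at the single screening dose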;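 also: His-tagged Mcl-1 with europium anti-His antibody binding Bid BH3 peptide; 0% = Mcl-1 plus peptide wells and 100% = peptide-only wells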
Target sequence (Q07820 whole entry, looked up): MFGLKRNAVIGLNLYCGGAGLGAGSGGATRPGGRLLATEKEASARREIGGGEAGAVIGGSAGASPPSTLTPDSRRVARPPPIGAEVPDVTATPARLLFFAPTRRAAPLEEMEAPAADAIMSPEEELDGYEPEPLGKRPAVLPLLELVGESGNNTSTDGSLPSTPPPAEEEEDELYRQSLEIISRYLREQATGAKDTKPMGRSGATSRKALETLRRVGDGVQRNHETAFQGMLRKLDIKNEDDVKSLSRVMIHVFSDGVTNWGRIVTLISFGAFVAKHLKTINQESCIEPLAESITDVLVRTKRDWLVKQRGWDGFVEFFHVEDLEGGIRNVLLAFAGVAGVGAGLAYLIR
EBV gp42 block = blocks Epstein-Barr virus glycoprotein 42 binding; AID 1085; Fluorescence polarization binding assay, mP read-out; Q1HVG2; inhibition, % (tested at 21.74 µM); hit rate 0.42% among 220,000; in the data active = inhibition above about 50%
MCL1-BIM inh = MCL1-BIM-BH3 interaction inhibition (human) | Q07820 | GST-MCL1 / FITC-Bim-BH3 fluorescence polarization | inhibition, % at 10.9 µM | hit rate 0.68% among 320,000;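 active = inhibition above the mean inhibition of all tested compounds plus 3 SD, set per campaign, cut at about 40% in these data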;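 also: 0% = DMSO wells and 100% = unlabeled Bim-BH3 peptide control; higher means more loss of mP so more displacement of Bim peptide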
RBBP9 inhibitor = inhibitors of human serine hydrolase RBBP9; inhibition, % at 7.94 µM; AID 1515; recombinant RBBP9, FP-Rh probe fluorescence polarization; hit rate 0.2% among 220,000;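 active = inhibition above the campaign mean of all tested compounds plus 3 SD, cut at about 14% in these data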;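 also: plate controls were DMSO wells with RBBP9 for no effect and wells lacking RBBP9 protein for full effect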
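Assay system: recombinant human RBBP9; Reagent: Serine-hydrolase probe FP-Rh, 375 nM pre-mixing; Doses: 7.94 µM single dose, 0.794% DMSO; Incubation: 30 min then 45 min, 25 °C; Detection: fluorescence polarization (mP), excitation 525 nm, emission 598 nm; Evaluation: percent inhibition from mP, scaled between DMSO and no-protein wells.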
Mcl1 Noxa PPI = Mcl-1/Noxa interaction inhibition; Q07820; TR-FRET Mcl-1/Noxa peptide binding, 2 h; inhibition, % at 21.7 µM; hit rate 1.5% among 220,000;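 active = compounds that cut the protein-peptide binding signal by more than 50% relative to plate controls in a single-dose test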;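 also: His-tagged Mcl-1 with rhodamine Noxa BH3 peptide and terbium anti-His antibody; 0% = Mcl-1 plus Noxa peptide wells and 100% = peptide-only wells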
Bim-Mcl-1 = human Bim-Mcl-1 interaction inhibition. Bead-based flow cytometry, Bim peptide-Mcl-1 binding. inhibition, % at 10 µM. hit rate 0.1% among 190,000; in the data active = inhibition above about 40%;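 also: 0% = no compound tracer wells and 100% = peptide blocker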
Bcl-xL conf = counter-screen for MCL1 inhibitors: confirmation of human Bcl-xL inhibitors; shares compounds with MCL1-BIM inh; GST-Bcl-xL / FITC-Bim BH3 peptide FP binding; inhibition, % at 10.9 µM; hit rate 54% among 1,700;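 active = inhibition above a cutoff equal to the mean inhibition of all tested compounds plus 3 SD, cut at about 30% in these data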;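 also: 0% = DMSO wells and 100% = unlabeled Bim BH3 control peptide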
Target sequence (Q07817 whole entry, looked up): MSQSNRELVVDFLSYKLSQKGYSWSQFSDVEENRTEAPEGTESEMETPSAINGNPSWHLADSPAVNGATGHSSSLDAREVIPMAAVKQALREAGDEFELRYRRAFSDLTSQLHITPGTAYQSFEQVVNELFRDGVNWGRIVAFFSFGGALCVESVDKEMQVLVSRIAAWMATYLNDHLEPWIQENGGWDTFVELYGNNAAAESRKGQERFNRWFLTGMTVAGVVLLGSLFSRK
MCL1 inh confirm = MCL1-BIM-BH3 interaction inhibition, confirmation; shares compounds with MCL1-BIM inh; GST-MCL1 / FITC-Bim-BH3 fluorescence polarization; inhibition, % at 10.9 µM; hit rate 61% among 1,700;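 active = inhibition above the average of all tested compounds plus 3 SD, cut at about 40% in these data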;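 also: 0% = DMSO wells and 100% = unlabeled Bim-BH3 control peptide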
* = called active by the depositor; · = no result given; + = active, no number.

SMILES	Mcl1-Bid inh	EBV gp42 block	MCL1-BIM inh	RBBP9 inhibitor	Mcl1 Noxa PPI	Bim-Mcl-1	Bcl-xL conf	MCL1 inh confirm
Cc1ccc(/C=C/C(=O)Nc2ccncc2)o1	-50	6	5	-6	36	-11	·	·
COc1ccc(NS(=O)(=O)c2ccc(NC(=S)NC(=O)c3cccc(F)c3)cc2)nn1	-52	-12	42*	-5	16	-3	21	11
O=C(COc1ccccc1-c1ccccc1)N/N=C/c1cccc2ccccc12	-6	-7	1	-11	9	-5	·	·
CCN(CC)C(=O)c1sc(NC(=O)c2ccoc2C)c(C(=O)OC)c1C	2	4	1	1	31	-5	·	·
COc1ccc(NC(=O)CSc2sc3c(O)cc(=O)[nH]c3c2C#N)c(OC)c1	·	·	20	·	·	·	·	·
COc1cccc(C(=O)N(c2ccc(OC)cc2OC)C2C=CS(=O)(=O)C2)c1 (configuration not stated)	-21	1	54*	0	-1	-2	5	3
Cc1ccc(OCC(=O)N/N=C/C=C/c2ccco2)cc1	-7	-18	40*	-7	22	-6	55*	71*
O=S(=O)(NCC(c1ccco1)N1CCN(c2ccccc2F)CC1)c1ccc2c(c1)OCCO2 (configuration not stated)	-10	-1	1	-9	-5	-2	·	·
Oc1ccc2nnc3c(Br)cnn3c2c1	·	·	+	·	·	·	168*	+
CC(=O)c1ccc(NC(=O)c2ccc3nc(-c4ccco4)c(-c4ccco4)nc3c2)cc1	97*	99*	80*	-2	101*	10	36*	81*
COc1ccc(CN2C(=O)C(C)=C(C)C2OC)cc1 (configuration not stated)	·	·	2	·	·	·	·	·
Cc1ccc(N=Cc2cccc(O)c2O)c(C)c1	-109	-17	60*	8	43	1	20	20
CCC1OC2(C)OC(=N)C1(C#N)C(C#N)(C#N)C2c1ccccc1 (configuration not stated)	-33	-14	55*	3	18	-1	14	12
O=C(NC(=S)Nc1ccc(NC(=O)c2ccccc2)cc1)c1ccc(F)cc1	·	·	9	·	·	·	·	·
Cc1ccc2c(c1)Sc1c(ccc3ccccc13)N2	-19	-6	71*	-1	40	·	80*	104*
COC(=O)C1=C(O)/C(=C\c2ccc(CNS(=O)(=O)c3ccccc3)o2)N=C1C	-59	-13	48*	2	27	-4	31*	54*
O=C(Nc1ccccc1Cl)OC1CCCCC1	·	·	5	·	·	·	·	·
COc1cccc(=O)c2c(C)n(-c3cc(C)cc(C)c3)c(C)c12	-34	8	0	0	0	-4	·	·
O=[N+]([O-])c1cccc(C(=S)N2CCN(c3ccc(F)cc3)CC2)c1	-14	15	51*	-2	26	-5	22	14
CC(C)(C)c1ccc(C(=O)Nc2cccc3c(=O)[nH][nH]c(=O)c23)cc1	-42	93*	43*	1	4	-1	42*	47*
O=C(OCCN1C(=O)c2ccccc2C1=O)c1cc(S(=O)(=O)N2CCOCC2)ccc1Cl	-6	-6	3	5	-3	-5	·	·
CC(=O)Oc1ccc(N2C(=O)C3C(C2=O)C(C(=O)c2ccc(Cl)cc2)N2CCCC32)cc1 (configuration not stated)	-21	43	74*	-3	17	·	66*	86*
N#Cc1c(-c2ccccc2)cc(-c2ccc3c(c2)OCO3)[nH]c1=O	·	·	-9	·	·	·	·	·
Cc1ccc(-n2nc(-c3cccnc3)cc2C(=O)N2CCOCC2)c(C)c1	-18	-19	9	-3	9	-1	·	·
COc1cc(/C=C(\C#N)C(=O)Nc2cccc3ncccc23)cc(OC)c1OC	-7	-14	3	0	21	-6	·	·
SMILES	Mcl1-Bid inh	EBV gp42 block	MCL1-BIM inh	RBBP9 inhibitor	Mcl1 Noxa PPI	Bim-Mcl-1	Bcl-xL conf	MCL1 inh confirm
CC(C)c1ccc2oc(=O)cc(CN3CCCCC3)c2c1	·	·	8	·	·	·	·	·
C=CCN1C(=O)[C@]2(c3ccccc31)C1CCCC=C1C(C#N)=C(N)C2(C#N)C#N (some centres not stated)	-16	-12	-6	-1	10	-1	·	·
Cc1cccc(C)c1N=Nc1c(C)cc(O)cc1C	·	·	-4	·	·	·	·	·
Cc1ccc(-c2cc(C(=O)NCc3ccco3)c3ccccc3n2)o1	1	22	51*	-8	66*	0	30*	58*
O=C1Nc2ccccc2SC(c2ccccc2)C1O (configuration not stated)	63*	67*	63*	-9	104*	1	24	91*
CC1(C)Cc2c(c(-c3ccccc3)[nH]c(=O)c2C#N)CS1	-12	-1	10	-4	9	0	·	·
CC1=Nc2ccccc2/C1=C\c1nc(-c2ccccc2)oc1O	-23	-14	-19	-7	11	0	·	·
C=CCN(C(=O)CCC(=O)Nc1cc(C)on1)C(C(=O)NC(C)(C)C)c1ccc(OC)cc1 (configuration not stated)	·	·	-8	·	·	·	·	·
Cc1nnc(NC(=O)CCC(=O)N2CCN(CCOc3cccc4ccccc34)CC2)s1	-12	-8	4	-4	7	·	·	·
O=C(Nc1cccc(S(=O)(=O)NC2=NCCC2)c1)c1cc(-c2ccco2)nc2ccccc12	49	82*	94*	-8	99*	·	18	74*
Oc1[nH]c2ccccc2c1N=Nc1ccccc1F	5	-231	-261	-9	28	0	·	·
CC(C)(C)OC(=O)N[C@H](C(=O)OC(C)(C)C)c1ccc2ccccc2c1	·	·	1	·	·	·	·	·
CCC(=Nc1ccc(N)cc1)C1=C(O)C(C(=O)OC)C(C)(C)CC1=O (configuration not stated)	-59	-20	61*	1	16	5	30*	19
Cc1ccc2nc(-c3ccc(NC(=O)CSCC(=O)O)cc3)sc2c1	19	-25	0	-5	9	·	·	·
CN(C)/C=C1\C=C2C(=O)c3ccccc3N2C1=O	-48	-64	116*	11	-199	·	115*	121*
COc1cccc(C2=CC(c3ccc(C)cc3)n3ncnc3N2)c1 (configuration not stated)	-29	22	60*	5	7	0	30	42*
Cc1ccc(-c2nnc3n2CCCCC3)cc1	-1	-4	2	-7	-6	-3	·	·
